Calls of active or inactive are those of the source.
Experiments:
Mus musculus [1] = assay: Anticonvulsant activity in Kunming mouse assessed as protection against maximal electroshock-induced seizures at 30 mg/kg, ip after 0.5 hrs; assay type: functional, organism-based; parameters: dose 30 mg/kg
Mus musculus [2] = assay: Anticonvulsant activity in Kunming mouse assessed as protection against subcutaneous pentylenetetrazole-induced seizures at 30 mg/kg, ip after 0.5 hrs; assay type: functional, organism-based; parameters: dose 30 mg/kg
Summary of the method: (§1)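 Male Kunming mice (20 ± 2.0 g) received the compound ip as a suspension in 0.5% methylcellulose at 30, 100 or 300 mg/kg, one to four mice per dose. Pentylenetetrazole in 0.9% saline was given sc at 0.5 h and 4.0 h after dosing. Protection meant no threshold seizure (one clonic spasm episode of at least 5 s). Scored as protected/tested.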

Mus musculus [3] = assay: Anticonvulsant activity in Kunming mouse assessed as protection against subcutaneous pentylenetetrazole-induced seizures at 30 mg/kg, ip after 4 hrs; assay type: functional, organism-based; parameters: dose 30 mg/kg; summary of the method: as §1
Mus musculus [4] = assay: Anticonvulsant activity in Kunming mouse assessed as protection against subcutaneous pentylenetetrazole-induced seizures at 100 mg/kg, ip after 4 hrs; assay type: functional, organism-based; parameters: dose 100 mg/kg; summary of the method: as §1
Mus musculus [5] = assay: Neurotoxicity in Kunming mouse assessed as minimum motor impairment at 30 mg/kg, ip after 0.5 hrs by rotarod test; assay type: toxicity, organism-based; parameters: dose 30 mg/kg, route intraperitoneal; conditions: in vivo
Summary of the method: (§2)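 Rotorod neurotoxicity in male Kunming mice (20 ± 2.0 g) given ip doses of 30, 100 or 300 mg/kg as a suspension in 0.5% methylcellulose, one to four mice per dose. Motor impairment was examined at 0.5 h and 4.0 h after injection. Reported as number of animals showing toxicity/number tested.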

Mus musculus [6] = assay: Neurotoxicity in Kunming mouse assessed as minimum motor impairment at 100 mg/kg, ip after 0.5 hrs by rotarod test; assay type: toxicity, organism-based; parameters: dose 100 mg/kg, route intraperitoneal; conditions: in vivo; summary of the method: as §2
Mus musculus [7] = assay: Neurotoxicity in Kunming mouse assessed as minimum motor impairment at 300 mg/kg, ip after 0.5 hrs by rotarod test; assay type: toxicity, organism-based; parameters: dose 300 mg/kg, route intraperitoneal; conditions: in vivo; summary of the method: as §2
Mus musculus [8] = assay: Neurotoxicity in Kunming mouse assessed as minimum motor impairment at 30 mg/kg, ip after 4 hrs by rotarod test; assay type: toxicity, organism-based; parameters: dose 30 mg/kg, route intraperitoneal; conditions: in vivo; summary of the method: as §2
Mus musculus [9] = assay: Neurotoxicity in Kunming mouse assessed as minimum motor impairment at 100 mg/kg, ip after 4 hrs by rotarod test; assay type: toxicity, organism-based; parameters: dose 100 mg/kg, route intraperitoneal; conditions: in vivo; summary of the method: as §2
Mus musculus [10] = assay: Neurotoxicity in Kunming mouse assessed as minimum motor impairment at 300 mg/kg, ip after 4 hrs by rotarod test; assay type: toxicity, organism-based; parameters: dose 300 mg/kg, route intraperitoneal; conditions: in vivo; summary of the method: as §2
Rattus norvegicus [11] = assay: Anticonvulsant activity in Kunming rat assessed as protection against maximal electroshock-induced seizures at 30 mg/kg, po after 0.25 hrs; assay type: functional
Summary of the method: (§3)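 Male Kunming rats (250 ± 5.0 g) were dosed orally at 30 mg/kg, four rats per compound. Seizures were induced by a 150-mA corneal current for 0.2 s at 0.25, 0.5, 1, 2 and 4 h after dosing. Readout was the number of rats out of four protected against hindlimb tonic extension.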

Rattus norvegicus [12] = assay: Anticonvulsant activity in Kunming rat assessed as protection against maximal electroshock-induced seizures at 30 mg/kg, po after 0.5 hrs; assay type: functional; summary of the method: as §3
Rattus norvegicus [13] = assay: Anticonvulsant activity in Kunming rat assessed as protection against maximal electroshock-induced seizures at 30 mg/kg, po after 1 hr; assay type: functional; summary of the method: as §3
Rattus norvegicus [14] = assay: Anticonvulsant activity in Kunming rat assessed as protection against maximal electroshock-induced seizures at 30 mg/kg, po after 2 hrs; assay type: functional; summary of the method: as §3
Rattus norvegicus [15] = assay: Anticonvulsant activity in Kunming rat assessed as protection against maximal electroshock-induced seizures at 30 mg/kg, po after 4 hrs; assay type: functional; summary of the method: as §3
Rattus norvegicus [16] = assay: Neurotoxicity in Kunming rat assessed as minimum motor impairment at 30 mg/kg, po after 0.25 hrs by rotarod test; assay type: toxicity, organism-based; parameters: dose 30 mg/kg, route oral; conditions: in vivo
Summary of the method: (§4)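 Rotorod neurotoxicity in male Kunming rats (250 ± 5.0 g) given 30 mg/kg po, four rats per compound. Motor impairment was assessed at 0.25, 0.5, 1, 2 and 4 h after oral administration.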

Rattus norvegicus [17] = assay: Neurotoxicity in Kunming rat assessed as minimum motor impairment at 30 mg/kg, po after 0.5 hrs by rotarod test; assay type: functional, organism-based; parameters: dose 30 mg/kg; summary of the method: as §4
Rattus norvegicus [18] = assay: Neurotoxicity in Kunming rat assessed as minimum motor impairment at 30 mg/kg, po after 1 hr by rotarod test; assay type: functional, organism-based; parameters: dose 30 mg/kg; summary of the method: as §4
Rattus norvegicus [19] = assay: Neurotoxicity in Kunming rat assessed as minimum motor impairment at 30 mg/kg, po after 2 hrs by rotarod test; assay type: functional, organism-based; parameters: dose 30 mg/kg; summary of the method: as §4
Rattus norvegicus [20] = assay: Neurotoxicity in Kunming rat assessed as minimum motor impairment at 30 mg/kg, po after 4 hrs by rotarod test; assay type: functional, organism-based; parameters: dose 30 mg/kg; summary of the method: as §4
Mus musculus [21] = assay: Anticonvulsant activity in Kunming mouse assessed as protection against maximal electroshock-induced seizures at 100 mg/kg, ip after 0.5 hrs; assay type: functional, organism-based; parameters: dose 100 mg/kg
Mus musculus [22] = assay: Anticonvulsant activity in Kunming mouse assessed as protection against maximal electroshock-induced seizures at 300 mg/kg, ip after 0.5 hrs; assay type: functional, organism-based; parameters: dose 300 mg/kg
Mus musculus [23] = assay: Anticonvulsant activity in Kunming mouse assessed as protection against maximal electroshock-induced seizures at 30 mg/kg, ip after 4 hrs; assay type: functional, organism-based; parameters: dose 30 mg/kg
Mus musculus [24] = assay: Anticonvulsant activity in Kunming mouse assessed as protection against maximal electroshock-induced seizures at 100 mg/kg, ip after 4 hrs; assay type: functional, organism-based; parameters: dose 100 mg/kg
Mus musculus [25] = assay: Anticonvulsant activity in Kunming mouse assessed as protection against maximal electroshock-induced seizures at 300 mg/kg, ip after 4 hrs; assay type: functional, organism-based; parameters: dose 300 mg/kg
Mus musculus [26] = assay: Anticonvulsant activity in Kunming mouse assessed as protection against subcutaneous pentylenetetrazole-induced seizures at 100 mg/kg, ip after 0.5 hrs; assay type: functional, organism-based; parameters: dose 100 mg/kg; summary of the method: as §1
Mus musculus [27] = assay: Anticonvulsant activity in Kunming mouse assessed as protection against subcutaneous pentylenetetrazole-induced seizures at 300 mg/kg, ip after 0.5 hrs; assay type: functional, organism-based; parameters: dose 300 mg/kg; summary of the method: as §1
Mus musculus [28] = assay: Anticonvulsant activity in Kunming mouse assessed as protection against subcutaneous pentylenetetrazole-induced seizures at 300 mg/kg, ip after 4 hrs; assay type: functional, organism-based; parameters: dose 300 mg/kg; summary of the method: as §1
Rattus norvegicus [29] = assay: Anticonvulsant activity in Kunming rat assessed as protection against subcutaneous pentylenetetrazole-induced seizures at 30 mg/kg, po after 1 hr; assay type: functional
Mus musculus [30] = assay: Anticonvulsant activity in ip dosed Kunming mouse assessed as protection against subcutaneous pentylenetetrazole-induced seizures; assay type: functional
Summary of the method: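 Quantitative phase-II study in groups of 10 male Kunming mice. A range of ip doses in 0.5% carboxymethyl cellulose-0.9% saline (0.1 ml) was given until at least three points fell within 10–90% seizure protection (MES or scPTZ) or minimal neurotoxicity. Rotorod toxicity was read 30 min after dosing.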

Mus musculus [31] = assay: Anticonvulsant activity in ip dosed Kunming mouse assessed as time peak effect; assay type: functional

Row | Compound | Activity (Mus musculus [1]) | Activity (Mus musculus [2]) | Activity (Mus musculus [3]) | Activity (Mus musculus [4]) | Activity (Mus musculus [5]) | Activity (Mus musculus [6]) | Activity (Mus musculus [7]) | Activity (Mus musculus [8]) | Activity (Mus musculus [9]) | Activity (Mus musculus [10]) | Activity (Rattus norvegicus [12]) | Activity (Rattus norvegicus [16]) | Activity (Rattus norvegicus [17]) | Activity (Rattus norvegicus [18]) | Activity (Mus musculus [22]) | Activity (Mus musculus [23]) | Activity (Mus musculus [24]) | Activity (Mus musculus [25]) | Activity (Mus musculus [26]) | Activity (Mus musculus [28]) | further results
1 | CCCCC1CC12NC(=O)N(C)C2=O (configuration not stated) | Active | Active | inactive | inactive | Non-toxic | Non-toxic | Non-toxic | Non-toxic | Non-toxic | Non-toxic | inactive | Non-toxic | Not toxic | Not toxic |  |  |  |  |  |  | Activity (Rattus norvegicus [11]): 25%; Activity (Rattus norvegicus [13]): 50%; Activity (Rattus norvegicus [14]): inactive; Activity (Rattus norvegicus [15]): inactive; Activity (Rattus norvegicus [19]): Not toxic; Activity (Rattus norvegicus [20]): Not toxic
2 | CN1C(=O)NC2(CC2c2ccco2)C1=O (configuration not stated) | inactive | inactive | inactive | inactive | Toxic |  |  | Non-toxic |  |  |  |  |  |  | Active | inactive | inactive | inactive | inactive | inactive | Activity (Mus musculus [21]): inactive; Activity (Mus musculus [27]): inactive
3 | CN1C(=O)NC2(CC2c2ccc(Br)cc2)C1=O (configuration not stated) | inactive | inactive | inactive | inactive | Non-toxic |  | Non-toxic | Non-toxic | Non-toxic |  |  |  |  |  | Active | inactive | inactive | Active | inactive | inactive | Activity (Mus musculus [21]): inactive; Activity (Mus musculus [27]): inactive
4 | COc1ccc(C2CC23NC(=O)N(C)C3=O)cc1 (configuration not stated) | inactive | inactive | inactive | inactive | Non-toxic | Non-toxic | Non-toxic | Non-toxic | Non-toxic | Non-toxic |  |  |  |  | Active | inactive | inactive | Active | inactive | inactive | 
5 | COc1ccc(C2CC23NC(=O)N(C)C3=O)c(OC)c1OC (configuration not stated) | inactive | inactive | inactive |  | Non-toxic | Non-toxic | Non-toxic | Non-toxic | Non-toxic | Non-toxic |  | Non-toxic | Not toxic | Not toxic |  | inactive | inactive | Active |  |  | Activity (Rattus norvegicus [19]): Not toxic; Activity (Rattus norvegicus [20]): Not toxic; Activity (Rattus norvegicus [29]): inactive
6 | O=C1NC(=O)C(c2ccccc2)(c2ccccc2)N1 [PHENYTOIN] |  |  |  |  |  |  |  |  |  |  | Active |  |  |  |  |  |  |  |  |  | ED50 (Mus musculus [30]): > 300 mg/kg; Time (Mus musculus [31]): 2 h

Reference: ChEMBL document CHEMBL1240414, “Synthesis and anticonvulsant activity of new 6-methyl-1-substituted-4,6-diazaspiro[2.4]heptane-5,7-diones” (Eur J Med Chem, 2010)
